Here are results for 5 compounds from ChEMBL document CHEMBL4033789, “Discovery of a New Four-Leaf Clover-Like Ligand as a Potent c-MYC Transcription Inhibitor Specifically Targeting the Promoter G-Quadruplex” (J Med Chem, 2018).

Active and inactive are the calls of the source. The rule behind the calls is not given here.

The subject of series [1] is SiHa. Put plainly: Antitumor activity against human SiHa cells xenografted in nude BALB/c mouse assessed as tumor growth inhibition at 1 mg/kg, ip administered every other day for 24 days. It counts as functional, organism-based. The gist of the method:
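BALB/c nude mice (5 weeks old) given 1×10^7 SiHa cells subcutaneously in right flank; at ~50 mm3 tumor volume, randomized (10 per group) and dosed intraperitoneally every other day for 24 days; controls got equal-volume saline. Caliper volume as 1/2 × length × width2; tumors weighed at end; inhibition rate = (1 − mean treated tumor weight/mean control tumor weight) × 100%.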

The subject of series [2] is Mus musculus. Put plainly: Toxicity in nude BALB/c mouse xenografted with human SiHa cells assessed as body weight reduction at 1 mg/kg, ip administered every other day for 24 days. Type of series: organism-based. The note with it: in vivo, 576 h. A digest of the protocol:
(§1)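 BALB/c nude mice, 5 weeks old, implanted subcutaneously in right flank with 1×10^7 SiHa cells; at ~50 mm3 tumor, 10 per group dosed ip every other day for 24 days, saline control; body weight measured daily, viscera weighed at sacrifice; mean ± SEM, Student's t test versus saline.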

Series [3] deals with Mus musculus. Kind of series: Toxicity in nude BALB/c mouse xenografted with human SiHa cells assessed as viscera weight reduction at 1 mg/kg, ip administered every other day for 24 days. Type of series: organism-based. The following applies: in vivo, 576 h. A digest of the protocol:
as §1

Series [4] deals with Mus musculus. Kind of series: In vivo stabilization of c-Myc G-quadruplex DNA in human SiHa cells xenografted in nude BALB/c mouse assessed as decrease in c-Myc expression at 1 mg/kg, ip administered every other day for 24 days by immunohistochemistry. It counts as functional, organism-based.
Series [5] can be described thus: Binding affinity to 1 uM G-triplex DNA (unknown origin) at 1 uM after 1 min by fluorescence spectroscopic analysis.
Series [6] can be described thus: Binding affinity to 1 uM i-motif DNA (unknown origin) at 1 uM after 1 min by fluorescence spectroscopic analysis.
The nature of series [7]: Binding affinity to 1 uM hybrid telomeric htg22 G-quadruplex DNA (unknown origin) at 1 uM after 1 min by fluorescence spectroscopic analysis. Type of series: ADME. The gist of the method:
(§2)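 Fluorescence emission spectra of 1 µM compound mixed with 1 µM pre-annealed oligonucleotide (G-quadruplexes folded in 100 mM KCl by heating to 95 °C for 5 min, slow cooling), in Tris-HCl buffer.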

Series [8] can be described thus: Binding affinity to 1 uM antiparallel HRAS G-quadruplex DNA (unknown origin) at 1 uM after 1 min by fluorescence spectroscopic analysis. It counts as ADME. The gist of the method:
as §2

The nature of series [9]: Binding affinity to 1 uM c-MYC promoter G-quadruplex pu22 DNA (unknown origin) at 1 uM after 1 min by fluorescence spectroscopic analysis. A digest of the protocol: as §2
The test system of series [10] is SiHa. Kind of series: Cytotoxicity against human SiHa cells assessed as reduction in cell viability after 24 hrs by MTT assay. It counts as functional, cell-based. A digest of the protocol:
(§3)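 Cells seeded at 5.0×10^3 per well, exposed to compound for 24 h; MTT (2.5 mg/mL) added for 4 h, formazan dissolved in DMSO, OD read at 570 nm. Triplicate; IC50 from curves of mean OD against concentration.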

In the next series the test system is HeLa. Put plainly: Cytotoxicity against human HeLa cells assessed as reduction in cell viability after 24 hrs by MTT assay. Type of series: functional, cell-based. A digest of the protocol:
as §3

The next series relates to Huh-7. Kind of series: Cytotoxicity against human Huh7 cells assessed as reduction in cell viability after 24 hrs by MTT assay. The note with it: Huh-7, 24 h. Type of series: functional, cell-based. A digest of the protocol:
as §3

The test system of another series is A-375. Put plainly: Cytotoxicity against human A375 cells assessed as reduction in cell viability after 24 hrs by MTT assay. Type of series: functional, cell-based. The note with it: A-375, 24 h. The gist of the method: as §3
A short description of series [11]: Cytotoxicity against mouse primary mesangial cells assessed as reduction in cell viability after 24 hrs by MTT assay. It counts as cell-based. The gist of the method:
as §3

Another series deals with BJ. Kind of series: Cytotoxicity against human BJ cells assessed as reduction in cell viability after 24 hrs by MTT assay. It counts as cell-based. A digest of the protocol: as §3

For the compound `COc1cccc2c1C(=O)c1c(O)c3c(c(O)c1C2=O)C[C@@](O)(C(=O)CO)C[C@@H]3O[C@H]1C[C@H](N)[C@H](O)[C@H](C)O1` [DOXORUBICIN], the TGI entry with SiHa [1] was “Active”. Moreover, the Activity result in the series on Mus musculus [2] and in the series on Mus musculus [3] was “Toxic” throughout. Besides, the outcome in the series with Mus musculus [4] was Active.
For `CCn1c2ccccc2c2cc(-c3nc(-c4ccc(N5CCN(C)CC5)cc4)c(-c4ccc(F)cc4)[nH]3)ccc21`, the outcome in series [5] and in series [6] was inactive. Also, the Activity result in series [7] and in series [8] was “Not Active” in each case. In addition, in series [9], the result was Active. Also, the IC50 was found to be 30.1 µM in the series with SiHa [10]; 15.3 µM in the series on HeLa; 12.4 µM in the series on Huh-7; 7.4 µM in the series with A-375; 17.3 µM in series [11]; 13.9 µM with BJ.
As for `CCn1c2ccccc2c2cc(-c3nc(-c4ccc(F)cc4)c(-c4ccc(F)cc4)[nH]3)ccc21`, in series [9], the result was Active. For the same compound, the IC50 (with SiHa [10]; in the series with HeLa; with Huh-7; in the series on A-375; in series [11]; in the series with BJ) was > 80 µM in each case.
In the case of `CCn1c2ccccc2c2cc(-c3nc(-c4ccc(F)cc4)c(-c4ccc(F)cc4)n3-c3ccc(OC)cc3)ccc21`, the Activity entry in [7] and in series [8] was “Not Active” in each case. Moreover, the result in series [9] was inactive. Moreover, the IC50 (in the series on SiHa [10]; in the series with HeLa; with Huh-7; with A-375; in series [11]; in the series with BJ) was > 80 µM in each case.
Turning to `CCn1c2ccccc2c2cc(-c3nc(-c4ccc(N5CCN(C)CC5)cc4)c(-c4ccc(N5CCN(C)CC5)cc4)[nH]3)ccc21`, the IC50 came to 2.3 µM with SiHa [10]; 2.5 µM in the series with HeLa; 2.7 µM with Huh-7; 2.3 µM in the series with A-375; 3.1 µM in series [11]; 2.8 µM in the series with BJ.
